Measured values published in ChEMBL document CHEMBL4229335 (Eur J Med Chem, 2018).
Active and inactive are the calls of the source. The rule behind the calls is not given here.

Experiments:
[1] = test system: HL-60; test: Antiproliferative activity against human HL60 cells after 72 hrs by MTT assay; assay type: functional, cell-based; settings: HL-60, 72 h
Method in brief: (§1)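 MTT assay with 72 h exposure to graded concentrations in triplicate. MTT solution then DMSO were added, followed by 10 min at room temperature, with absorbance read at 490 nm. IC50 is reported as the mean of three independent experiments. 5-FU served as positive control.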

[2] = test system: PC-3; test: Antiproliferative activity against human PC3 cells after 72 hrs by MTT assay; assay type: functional, cell-based; settings: PC-3, 72 h; method in brief: as §1
[3] = test system: Bel-7402; test: Antiproliferative activity against human Bel7402 cells after 72 hrs by MTT assay; assay type: functional, cell-based; settings: Bel-7402, 72 h; method in brief: as §1
[4] = test system: Bel7402/5-FU; test: Antiproliferative activity against human Bel7402/5-FU cells after 72 hrs by MTT assay; assay type: functional, cell-based; method in brief: as §1
[5] = test system: L02; test: Antiproliferative activity against human LO2 cells after 72 hrs by MTT assay; assay type: cell-based; settings: L02, 72 h; method in brief: as §1
[6] = Selectivity index, ratio of IC50 for human LO2 cells to IC50 for human Bel7402 cells; assay type: toxicity; settings: LO2 cells versus Bel7402 cells, read-out: Ratio IC50
Method in brief: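 SI was calculated as IC50 in L-02 normal liver cells divided by IC50 in Bel-7402 cells, both from the 72 h MTT assay.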

[7] = test system: Bel-7402; test: Cell cycle arrest in human Bel7402 cells assessed as accumulation of cells at G1 phase at 0.4 uM after 48 hrs by propidium iodide staining-based flow cytometric analysis (reference value: 63.55%); assay type: functional
Method in brief: (§2)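 Bel-7402 cells were seeded in 6-well plates and grown 24 h at 37 °C. Compound in DMSO was added in triplicate, with DMSO-only controls, for 48 h. Cells were then centrifuged, fixed in 70% ethanol at 4 °C and stained with propidium iodide. DNA content was measured by flow cytometry to give cell-cycle phase distribution.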

[8] = test system: Bel-7402; test: Cell cycle arrest in human Bel7402 cells assessed as accumulation of cells at G2 phase at 0.4 uM after 48 hrs by propidium iodide staining-based flow cytometric analysis (reference value: 23.53%); assay type: functional; method in brief: as §2
[9] = test system: Bel-7402; test: Cell cycle arrest in human Bel7402 cells assessed as accumulation of cells at S phase at 0.4 uM after 48 hrs by propidium iodide staining-based flow cytometric analysis (reference value: 12.92%); assay type: functional; method in brief: as §2
[10] = test system: Bel-7402; test: Cell cycle arrest in human Bel7402 cells assessed as G2/G1 phase ratio level at 0.4 uM after 48 hrs by propidium iodide staining-based flow cytometric analysis (reference value: 1.82%); assay type: functional; method in brief: as §2
[11] = test system: Bel-7402; test: Cell cycle arrest in human Bel7402 cells assessed as accumulation of cells at G1 phase at 0.8 uM after 48 hrs by propidium iodide staining-based flow cytometric analysis (reference value: 63.55%); assay type: functional; method in brief: as §2
[12] = test system: Bel-7402; test: Cell cycle arrest in human Bel7402 cells assessed as accumulation of cells at G2 phase at 0.8 uM after 48 hrs by propidium iodide staining-based flow cytometric analysis (reference value: 23.53%); assay type: functional; method in brief: as §2
[13] = test system: Bel-7402; test: Cell cycle arrest in human Bel7402 cells assessed as accumulation of cells at S phase at 0.8 uM after 48 hrs by propidium iodide staining-based flow cytometric analysis (reference value: 12.92%); assay type: functional; method in brief: as §2
[14] = test system: Bel-7402; test: Cell cycle arrest in human Bel7402 cells assessed as G2/G1 phase ratio level at 0.8 uM after 48 hrs by propidium iodide staining-based flow cytometric analysis (reference value: 1.82%); assay type: functional; method in brief: as §2
[15] = test system: Bel-7402; test: Cell cycle arrest in human Bel7402 cells assessed as accumulation of cells at G1 phase at 1.2 uM after 48 hrs by propidium iodide staining-based flow cytometric analysis (reference value: 63.55%); assay type: functional; method in brief: as §2
[16] = test system: Bel-7402; test: Cell cycle arrest in human Bel7402 cells assessed as accumulation of cells at G2 phase at 1.2 uM after 48 hrs by propidium iodide staining-based flow cytometric analysis (reference value: 23.53%); assay type: functional; method in brief: as §2
[17] = test system: Bel-7402; test: Cell cycle arrest in human Bel7402 cells assessed as accumulation of cells at S phase at 1.2 uM after 48 hrs by propidium iodide staining-based flow cytometric analysis (reference value: 12.92%); assay type: functional; method in brief: as §2
[18] = test system: Bel-7402; test: Cell cycle arrest in human Bel7402 cells assessed as G2/G1 phase ratio level at 1.2 uM after 48 hrs by propidium iodide staining-based flow cytometric analysis (reference value: 1.82%); assay type: functional; method in brief: as §2
[19] = test system: Bel-7402; test: Induction of apoptosis in human Bel7402 cells assessed as chromatin condensation at 0.4 to 1.2 uM after 48 hrs by Hoechst […] staining-based fluorescent microscopic analysis; assay type: functional, cell-based
Method in brief: (§3)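 Bel-7402 cells were seeded in 6-well plates in 2 mL medium and grown 24 h. Compound was then added for 48 h, with a vehicle control. Nuclei were stained with Hoechst 33258 and examined by fluorescence microscopy for chromatin condensation and nuclear disintegration.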

[20] = test system: Bel-7402; test: Induction of apoptosis in human Bel7402 cells assessed as nuclear disintegration at 0.4 to 1.2 uM after 48 hrs by Hoechst […] staining-based fluorescent microscopic analysis; assay type: functional, cell-based; method in brief: as §3
[21] = test system: Bel-7402; test: Induction of apoptosis in human Bel7402 cells assessed as early apoptotic cells at 0.4 uM after 24 hrs by Annexin V-FITC/propidium iodide staining-based flow cytometric analysis (reference value: 1.07%); assay type: functional
[22] = test system: Bel-7402; test: Induction of apoptosis in human Bel7402 cells assessed as late apoptotic cells at 0.4 uM after 24 hrs by Annexin V-FITC/propidium iodide staining-based flow cytometric analysis (reference value: 0.96%); assay type: functional
[23] = test system: Bel-7402; test: Induction of apoptosis in human Bel7402 cells assessed as necrotic cells at 0.4 uM after 24 hrs by Annexin V-FITC/propidium iodide staining-based flow cytometric analysis (reference value: 11.96%); assay type: functional
[24] = test system: Bel-7402; test: Induction of apoptosis in human Bel7402 cells assessed as early apoptotic cells at 0.8 uM after 24 hrs by Annexin V-FITC/propidium iodide staining-based flow cytometric analysis (reference value: 1.07%); assay type: functional
[25] = test system: Bel-7402; test: Induction of apoptosis in human Bel7402 cells assessed as late apoptotic cells at 0.8 uM after 24 hrs by Annexin V-FITC/propidium iodide staining-based flow cytometric analysis (reference value: 0.96%); assay type: functional
[26] = test system: Bel-7402; test: Induction of apoptosis in human Bel7402 cells assessed as necrotic cells at 0.8 uM after 24 hrs by Annexin V-FITC/propidium iodide staining-based flow cytometric analysis (reference value: 11.96%); assay type: functional
[27] = test system: Bel-7402; test: Induction of apoptosis in human Bel7402 cells assessed as early apoptotic cells at 1.2 uM after 24 hrs by Annexin V-FITC/propidium iodide staining-based flow cytometric analysis (reference value: 1.07%); assay type: functional
[28] = test system: Bel-7402; test: Induction of apoptosis in human Bel7402 cells assessed as late apoptotic cells at 1.2 uM after 24 hrs by Annexin V-FITC/propidium iodide staining-based flow cytometric analysis (reference value: 0.96%); assay type: functional
[29] = test system: Bel-7402; test: Induction of apoptosis in human Bel7402 cells assessed as necrotic cells at 1.2 uM after 24 hrs by Annexin V-FITC/propidium iodide staining-based flow cytometric analysis (reference value: 11.96%); assay type: functional
[30] = test system: Bel-7402; test: Induction of apoptosis in human Bel7402 cells after 24 hrs by Annexin V-FITC/propidium iodide staining-based flow cytometric analysis; assay type: functional, cell-based
[31] = test system: Bel-7402; test: Induction of mitochondrial membrane potential loss in human Bel7402 cells at 0.4 uM after 48 hrs by JC-1 dye-based flow cytometric analysis (reference value: 7.20%); assay type: functional
Method in brief: (§4)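 Bel-7402 cells were exposed in triplicate for 48 h to compound or vehicle. Cells were washed with PBS and stained with JC-1 in the dark. The fraction of cells with collapsed versus intact mitochondrial membrane potential was counted by flow cytometry.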

[32] = test system: Bel-7402; test: Induction of mitochondrial membrane potential loss in human Bel7402 cells at 0.8 uM after 48 hrs by JC-1 dye-based flow cytometric analysis (reference value: 7.20%); assay type: functional; method in brief: as §4
[33] = test system: Bel-7402; test: Induction of mitochondrial membrane potential loss in human Bel7402 cells at 1.2 uM after 48 hrs by JC-1 dye-based flow cytometric analysis (reference value: 7.20%); assay type: functional; method in brief: as §4
[34] = test system: Bel-7402; test: Induction of mitochondrial membrane potential in human Bel7402 cells after 48 hrs by JC-1 dye-based flow cytometric analysis; assay type: functional, cell-based; method in brief: as §4
[35] = test system: Bel-7402; test: Induction of apoptosis in human Bel7402 cells assessed as upregulation of Bax expression after 48 hrs by Western blot analysis; assay type: functional, cell-based
Method in brief: (§5)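 Bel-7402 cells were treated in triplicate for 48 h at 0, 0.4, 0.8 and 1.2 µM. Protein content of lysates was determined, then lysates were run on 10% SDS-PAGE and transferred to nitrocellulose. Membranes were blocked with 5% fat-free milk, probed with monoclonal antibodies and detected by ECL chemiluminescence.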

[36] = test system: Bel-7402; test: Induction of apoptosis in human Bel7402 cells assessed as upregulation of caspase3 expression after 48 hrs by Western blot analysis; assay type: functional, cell-based; method in brief: as §5
[37] = test system: Bel-7402; test: Induction of apoptosis in human Bel7402 cells assessed as upregulation of caspase9 expression after 48 hrs by Western blot analysis; assay type: functional, cell-based; method in brief: as §5
[38] = test system: Bel-7402; test: Induction of apoptosis in human Bel7402 cells assessed as upregulation of cytochrome C expression after 48 hrs by Western blot analysis; assay type: functional, cell-based; method in brief: as §5
[39] = test system: Bel-7402; test: Induction of apoptosis in human Bel7402 cells assessed as upregulation of p53 expression after 48 hrs by Western blot analysis; assay type: functional, cell-based; method in brief: as §5
[40] = test system: Bel-7402; test: Induction of apoptosis in human Bel7402 cells assessed as downregulation of Bcl2 expression after 48 hrs by Western blot analysis; assay type: functional, cell-based; method in brief: as §5

## C=C1C(=O)[C@@]23C(=O)O[C@H]4CCC(C)(C)[C@H]5[C@H](OC(=O)CCC(=O)N[C@@H](Cc6ccc(N(CCCl)CCCl)cc6)C(=O)OC)OC[C@@]45[C@@H]2CC[C@@H]1[C@H]3OC(=O)CCC(=O)N[C@@H](Cc1ccc(N(CCCl)CCCl)cc1)C(=O)OC
[1]
  IC50: 17.6 µM
[2]
  IC50: > 100 µM
[3]
  IC50: 5.73 µM
[4]
  IC50: 7.93 µM
[5]
  IC50: > 100 µM

## C=C1C(=O)[C@@]23C(=O)O[C@H]4CCC(C)(C)[C@H]5[C@H](O)OC[C@@]45[C@@H]2CC[C@@H]1[C@H]3OC(=O)c1ccc(N(CCCl)CCCl)cc1
[1]
  IC50: 7.83 µM
[2]
  IC50: 3.97 µM
[3]
  IC50: 0.77 µM
[4]
  IC50: 2.07 µM
[5]
  IC50: > 100 µM
[6]
  selectivity ratio: > 130
[7]
  Activity: 66.71%
[8]
  Activity: 18.15%
[9]
  Activity: 15.15%
[10]
  Ratio: 1.84
[11]
  Activity: 69.71%
[12]
  Activity: 15.87%
[13]
  Activity: 14.42%
[14]
  Ratio: 1.85
[15]
  Activity: 72.09%
[16]
  Activity: 13.33%
[17]
  Activity: 14.59%
[18]
  Ratio: 1.84
[19]
  Activity: Active
[20]
  Activity: Active
[21]
  Activity: 11.8%
[22]
  Activity: 7.07%
[23]
  Activity: 8.38%
[24]
  Activity: 24.22%
[25]
  Activity: 11.31%
[26]
  Activity: 4.23%
[27]
  Activity: 41.53%
[28]
  Activity: 19.39%
[29]
  Activity: 4.33%
[30]
  Activity: Dose-dependent effect
[31]
  Activity: 14.38%
[32]
  Activity: 20.93%
[33]
  Activity: 40%
[34]
  Activity: Dose-dependent effect
[35]
  Activity: Dose-dependent effect
[36]
  Activity: Dose-dependent effect
[37]
  Activity: Dose-dependent effect
[38]
  Activity: Dose-dependent effect
[39]
  Activity: Dose-dependent effect
[40]
  Activity: Dose-dependent effect

## C=C1C(=O)[C@@]23C(=O)O[C@H]4CCC(C)(C)[C@H]5C(=O)OC[C@@]45[C@@H]2CC[C@@H]1[C@H]3OC(=O)CCC(=O)N[C@@H](Cc1ccc(N(CCCl)CCCl)cc1)C(=O)OC
[1]
  IC50: 18.5 µM
[2]
  IC50: > 100 µM
[3]
  IC50: 6.5 µM
[4]
  IC50: 12.8 µM
[5]
  IC50: > 100 µM
